This is a sample that favours compounds with a hit; in the whole collection about 2.6% have one here.
MLL AF4-AF9 inh: blocks AF4 peptide binding to human AF9 | inhibition, % at 10 µM | AID 651704 | AlphaScreen, biotin-AF4 peptide binding to FLAG-AF9 | P42568 | 0.47% of 350,000 active;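 active = every replicate reaching a set inhibition limit, whatever the replicate mean, cut at about 25% in these data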;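 also: 0% = plate neutral control median and 100% = total signal loss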
RAD52 anneal inh: blocks human RAD52 DNA annealing | recombinant RAD52 DNA annealing, FRET fluorescence | 0.46% of 360,000 active | inhibition, % at 18.7 µM;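 active = every replicate showing at least 50% inhibition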
Target sequence (P43351 whole entry, looked up): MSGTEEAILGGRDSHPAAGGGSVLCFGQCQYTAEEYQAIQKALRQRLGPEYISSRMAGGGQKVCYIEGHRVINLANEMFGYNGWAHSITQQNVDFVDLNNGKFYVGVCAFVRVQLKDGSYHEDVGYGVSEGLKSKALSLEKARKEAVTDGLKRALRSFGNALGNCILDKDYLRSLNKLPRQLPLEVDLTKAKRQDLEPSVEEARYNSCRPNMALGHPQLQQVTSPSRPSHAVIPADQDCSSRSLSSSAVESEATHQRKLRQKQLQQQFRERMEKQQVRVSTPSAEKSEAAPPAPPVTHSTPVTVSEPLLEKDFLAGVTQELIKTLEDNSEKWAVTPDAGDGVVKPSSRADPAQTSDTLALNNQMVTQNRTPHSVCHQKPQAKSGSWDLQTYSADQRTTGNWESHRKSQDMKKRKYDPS
INS-1E GSIS act: primary screen for activators of insulin secretion dependent on glucose, INS-1E cells, GLuc reporter luminescence | INS-1E GLuc reporter insulin secretion, 2-3 h | activation, % at 16.6 µM | 0.61% of 370,000 active | AID 743287;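 active = lowest replicate activation of at least 40%, so every replicate reaches that level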;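 also: 0% = median of neutral control wells and 100% = median of IBMX positive control wells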
RAD54 inh: inhibitors of human RAD54 branch migration; Q92698; RAD54 Holliday junction branch migration, FAM/BHQ fluorescence; inhibition, % at 10.4 µM; 0.14% of 360,000 active;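 active = mean normalized replicate activity at least 40 and at least half of replicates scoring 40 or more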;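 also: 0% = median of neutral control wells and 100% = median of positive control wells; inhibitors cause a drop in the FAM fluorescence signal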
Ecoli rRNA inh: inhibitors of bacterial rRNA selective over humanized ribosomes; 1.6% of 350,000 active; GFP signal change (wild-type ribosome), % (concentration not given with the values); AID 720706; E. coli WT GFP vs humanized-ribosome RFP mutants, fluorescence, 24 h; stronger effect = lower value; DMSO median 0, no signal -100;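 active = significant combined selectivity score with lowered wild-type GFP, culture density cut under 30%, mutant RFP and density less affected; inactive = any of these conditions unmet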
E-sel inducer: induces E-selectin expression in human endothelial cells; activation, % at 7.58 µM; P16581; HUVEC E-selectin immunofluorescence imaging; normalized: neutral wells 0, TNF-alpha wells 100; 0.37% of 260,000 active;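 active = mean E-selectin-positive cell signal at least 10% of the positive control, reached in at least 60% of replicates, without over 20% cell loss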
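Assay system: HUVEC primary endothelial cells. Input: 3,000 HUVEC seeded per well. Doses: one compound dose added by pin transfer. Read-out basis: % PE-positive cells. Benchmarks: TNF-alpha high, DMSO low. Detection: immunofluorescence imaging. Buffer or medium: EGM-2, gelatin.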
Numbers without * were called inactive.

What do the screens show for `COc1ccccc1C#Cc1ccc([C@H]2[C@H]3CN(C(=O)C4CCCC4)CCCCN3[C@H]2CO)cc1`?
MLL AF4-AF9 inh: -5; RAD52 anneal inh: 22; RAD54 inh: -7

How did C[C@@H]1CN([C@H](C)CO)C(=O)c2cc(C3=CCCCC3)cnc2O[C@H]1CN(C)C(=O)CN1CCOCC1 do in these assays?
MLL AF4-AF9 inh: -4; RAD52 anneal inh: 2; INS-1E GSIS act: 171*; RAD54 inh: 6; Ecoli rRNA inh: 2; E-sel inducer: 0

Results for O=C(CN1C(=O)c2ccccc2C1=O)Nc1cccc(S(=O)(=O)Nc2ccccc2Cl)c1 ?
MLL AF4-AF9 inh: -6; RAD52 anneal inh: 2; INS-1E GSIS act: -7; Ecoli rRNA inh: -26*; E-sel inducer: 2

How did Cc1csc2c(N3CCCCC3)ncnc12 do in these assays?
MLL AF4-AF9 inh: -2; RAD52 anneal inh: -6; INS-1E GSIS act: 7; Ecoli rRNA inh: -9

How did O=C(C[C@@H]1C=C[C@@H](NC(=O)C2CCOCC2)[C@H](CO)O1)NCC1CC1 do in these assays?
MLL AF4-AF9 inh: -2; RAD52 anneal inh: -4; INS-1E GSIS act: 20; RAD54 inh: 1; Ecoli rRNA inh: 1; E-sel inducer: 0

How did Cc1cc(/C=N/NC(N)=S)c(C)n1-c1ccc(Cl)c(Cl)c1 do in these assays?
MLL AF4-AF9 inh: 4; RAD52 anneal inh: -8; INS-1E GSIS act: -2; Ecoli rRNA inh: -3

Results for C[C@@H]1CN([C@H](C)CO)C(=O)c2cc(NC(=O)Cn3cnnn3)ccc2O[C@H]1CN(C)Cc1ccc2c(c1)OCO2 ?
MLL AF4-AF9 inh: 1; RAD52 anneal inh: 4; INS-1E GSIS act: -1; RAD54 inh: 1; Ecoli rRNA inh: 1; E-sel inducer: 5

Results for Cc1cccc(OCCn2c(-c3ccco3)nc3ccccc32)c1 ?
RAD54 inh: -3; E-sel inducer: -1

What do the screens show for `CCC1CCCCN1C(=O)CSc1nnc(-c2ccc(Cl)cc2)o1` (centres undefined)?
MLL AF4-AF9 inh: 1; RAD52 anneal inh: -8; INS-1E GSIS act: 14; RAD54 inh: -7; Ecoli rRNA inh: 1

Results for CN(C)C(=O)c1cccc(-c2ccc3c(c2)[C@@H]2[C@@H](CCN2C(=O)c2ccccc2)[C@H](CO)N3C)c1 ?
MLL AF4-AF9 inh: 6; RAD52 anneal inh: -9; INS-1E GSIS act: -15; RAD54 inh: 6; Ecoli rRNA inh: -2; E-sel inducer: 0

Results for Cc1cc(NC(=O)C2CC(=O)N(c3cccc(C)c3C)C2)no1 (centres undefined) ?
MLL AF4-AF9 inh: 44*; RAD52 anneal inh: -3; INS-1E GSIS act: 24; RAD54 inh: -1; Ecoli rRNA inh: 7; E-sel inducer: 0

What do the screens show for `COc1ccc(NC(=O)N(C)C[C@H]2Oc3ccc(NC(=O)c4ccncc4)cc3CC(=O)N([C@@H](C)CO)C[C@H]2C)cc1`?
MLL AF4-AF9 inh: -2; RAD52 anneal inh: 9; INS-1E GSIS act: 2; RAD54 inh: -3; Ecoli rRNA inh: 4; E-sel inducer: 17

Results for Cc1cccc(C(=O)NC(C(=O)Nc2nc(-c3ccccn3)cs2)C(C)C)c1 (centres undefined) ?
MLL AF4-AF9 inh: -1; RAD52 anneal inh: -66; INS-1E GSIS act: 2; Ecoli rRNA inh: -35*; E-sel inducer: 2

How did COc1ccc(S(=O)(=O)Nc2ccc3c(c2)CC(=O)N([C@H](C)CO)C[C@@H](C)[C@H](CN(C)C(=O)Nc2ccc(F)cc2)O3)cc1 do in these assays?
INS-1E GSIS act: 2; RAD54 inh: -1; Ecoli rRNA inh: -1; E-sel inducer: -2

How did CC(C)Oc1ccc(CCc2n[nH]c(=S)n2-c2ccccc2)cc1 do in these assays?
MLL AF4-AF9 inh: -5; RAD52 anneal inh: -25; INS-1E GSIS act: -3; RAD54 inh: -4; Ecoli rRNA inh: -21*; E-sel inducer: -1

How did CC(=O)c1ccc(NC(=O)c2ccc(CSc3ccccc3)o2)cc1 do in these assays?
MLL AF4-AF9 inh: -3; RAD52 anneal inh: -8; INS-1E GSIS act: -10; Ecoli rRNA inh: -31*

How did C[C@@H]1CCCCO[C@H](CN(C)CC2CC2)[C@H](C)CN([C@@H](C)CO)C(=O)c2cc(NC(=O)Nc3ccc4c(c3)OCO4)ccc2O1 do in these assays?
MLL AF4-AF9 inh: 34*; RAD52 anneal inh: 55*; INS-1E GSIS act: -8; RAD54 inh: 10; Ecoli rRNA inh: -1; E-sel inducer: 0

What do the screens show for `CC1(Cc2cc(Cl)ccc2C(F)(F)F)C(=O)Nc2cc(C(F)(F)F)ccc21` (centres undefined)?
MLL AF4-AF9 inh: -3; RAD52 anneal inh: 5; INS-1E GSIS act: 298*; RAD54 inh: -6; Ecoli rRNA inh: 6; E-sel inducer: 0

How did CCCCCCOC(=O)C[N+](C)(C)CCOC1CC2CCC1(C)C2(C)C (centres undefined) do in these assays?
RAD54 inh: -5

What do the screens show for `Cn1cc(Br)c(C(=O)NNC(=O)c2ccccc2)n1`?
INS-1E GSIS act: 42*; RAD54 inh: -1

How did COc1nc(Nc2ccccc2)nc(OC)n1 do in these assays?
MLL AF4-AF9 inh: 0; RAD52 anneal inh: -22; INS-1E GSIS act: 41*; RAD54 inh: 7; Ecoli rRNA inh: 3; E-sel inducer: 4

What do the screens show for `CCOC(=O)c1cccc(OC(=O)CCNC(=O)c2ccc(Cl)cc2)c1`?
MLL AF4-AF9 inh: 0; RAD52 anneal inh: 0; INS-1E GSIS act: -20; RAD54 inh: 0; Ecoli rRNA inh: -28*; E-sel inducer: 0

How did C/C(=N\Nc1nc2ccccc2[nH]1)c1ccc2c(c1)OCCO2 do in these assays?
MLL AF4-AF9 inh: inconclusive; RAD52 anneal inh: -2; INS-1E GSIS act: 1; Ecoli rRNA inh: -48*

What do the screens show for `C[C@@H]1CN([C@H](C)CO)C(=O)c2cc(NC(=O)Nc3ccc4c(c3)OCO4)ccc2O[C@H]1CN(C)S(=O)(=O)c1ccc(F)cc1`?
MLL AF4-AF9 inh: 9; RAD52 anneal inh: -8; INS-1E GSIS act: -18; RAD54 inh: 1; Ecoli rRNA inh: 0; E-sel inducer: 51*

Results for CCN(CC)CCOc1ccc(/C(=C(\Cl)c2ccccc2)c2ccccc2)cc1 ?
MLL AF4-AF9 inh: 32*; RAD52 anneal inh: 27; INS-1E GSIS act: 456; RAD54 inh: 15; E-sel inducer: 0

What do the screens show for `C[C@@H]1CCCCO[C@H](CN(C)Cc2ccc(C(=O)O)cc2)[C@@H](C)CN([C@H](C)CO)C(=O)c2cc(N(C)C)ccc2O1`?
MLL AF4-AF9 inh: 2; RAD52 anneal inh: -5; INS-1E GSIS act: -2; RAD54 inh: -5; Ecoli rRNA inh: 2; E-sel inducer: 0

How did C=CCn1c(SCC(=O)N2CCOCC2)nc2c([nH]c3ccccc32)c1=O do in these assays?
MLL AF4-AF9 inh: 0; RAD52 anneal inh: -9; INS-1E GSIS act: 43*; RAD54 inh: -2; Ecoli rRNA inh: 13; E-sel inducer: 0

Results for COc1ccc(-c2ccc(C3[C@H]4CNC[C@@H]3N4Cc3cc(OC)cc(OC)c3)cc2)cc1 (some centres undefined) ?
MLL AF4-AF9 inh: -2; RAD52 anneal inh: 42; INS-1E GSIS act: -22; Ecoli rRNA inh: 2; E-sel inducer: 0

Assay outcomes: PubChem, Broad Institute
